FLuc act counter – FLuc activators, initial screening, artefact control for FLuc-dependent activation tests, biochemical, ATPlite luminescence; Luciferin 4-monooxygenase (Photinus pyralis), P08659; ATPlite luciferase biochemical, 10 min; 0 = ATP-free wells, 1 = DMSO control; activation factor at 10 µM; 200,000 tested, under 10 active; AID 1027, 2008;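 active means luciferase activation factor, scaled between plate controls, of at least 2 with compound at 10 µM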
Target sequence (P08659 whole entry, looked up): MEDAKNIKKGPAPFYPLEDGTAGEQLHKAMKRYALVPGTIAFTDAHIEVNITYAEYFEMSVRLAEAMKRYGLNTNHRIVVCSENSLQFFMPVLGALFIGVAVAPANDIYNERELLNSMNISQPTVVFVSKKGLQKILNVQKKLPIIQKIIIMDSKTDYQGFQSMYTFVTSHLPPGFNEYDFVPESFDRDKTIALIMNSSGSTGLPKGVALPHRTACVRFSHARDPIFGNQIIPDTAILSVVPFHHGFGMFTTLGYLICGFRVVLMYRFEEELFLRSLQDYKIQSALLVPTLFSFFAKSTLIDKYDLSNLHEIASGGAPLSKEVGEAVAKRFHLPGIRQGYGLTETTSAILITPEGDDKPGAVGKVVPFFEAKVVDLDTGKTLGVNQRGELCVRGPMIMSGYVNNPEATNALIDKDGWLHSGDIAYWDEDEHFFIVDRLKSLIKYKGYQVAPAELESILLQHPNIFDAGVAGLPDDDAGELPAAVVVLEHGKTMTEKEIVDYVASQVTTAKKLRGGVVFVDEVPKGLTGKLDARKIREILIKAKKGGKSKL
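assay system = Luciferase/luciferin detection reagent, cell-free biochemical luciferase assay | also added = ATP substrate | times = 10 min post-reagent at room temperature | measured by = luminescence from luciferase reaction | measure = luciferase activation, seen as luminescence increase over controls | benchmarks = low control with PBS replacing ATP, high control enzyme plus ATP without compound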
NF-kB expr up – activators of NF-kB expression in neurons, primary screen, cell-based, HTS; human neuronal cells, NF-kB reporter expression; active compounds read high; fold change at 12.5 µM; 1.6% of 190,000 active; AID 1239, 2008; in the data active means fold change above about 3.3
FLuc inh counter – firefly luciferase enzyme inhibitors, primary screen, artefact control for luciferase-based inhibitor screens, biochemical, luminescence, ATPLite; 1.5% of 200,000 active; 10 min; inhibition, % at 10 µM; AID 1006, 2008;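 active means inhibition above about 50% when tested at 10 µM, limit read from the data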
TRAIL sens C8 – viability loss with TRAIL in NB7+C8 cells, primary screen, TRAIL sensitizer project, cell-based, ATPlite luminescence; inhibition (viability loss, TRAIL sensitization), % at 10 µM; 1% of 360,000 active; AID 624354, 2012;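 active means compounds causing at least 50% loss of cell viability in the single-dose screen, relative to plate controls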
APP 5'UTR act – activators of APP 5'UTR luciferase reporter, primary screen, SH-SY5Y cells | AID 1276, 2008 | 1% of 190,000 active | activation, % at 2 µM | SH-SY5Y APP 5'UTR luciferase reporter, luminescence; zero percent = DMSO vehicle wells;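 active means activation above a set limit, based on mean plus 3 SD of controls, cut at about 140% in these data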
PPC-1+TRAIL kill – compounds killing PPC-1 cancer cells with TRAIL present, primary screen, TRAIL potentiator project, ATPLite luminescence, uHTS; 0.41% of 220,000 active; PPC-1 cells + TRAIL, ATPLite viability luminescence; cell killing (% activity), % at 4 µM or 5 µM; AID 1443, 2008;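 active means cell killing above 50% in the first pass at 4 µM, then a duplicate retest at 5 µM averaging 50% or more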
A number is an active result; . = inactive; / = no result shown. Compounds with a hit are over-represented: about 2.2% of the library has one in this group of screens.

SMILES	FLuc act counter	NF-kB expr up	FLuc inh counter	TRAIL sens C8	APP 5'UTR act	PPC-1+TRAIL kill
CC(C(=O)N1CCC2(CC1)OCCO2)C1Sc2ccccc2NC1=O (configuration not stated)	.	.	.	.	/	.
Cc1ccc(-[n+]2c(Cc3nn(-c4ccccc4)c(C)[n+]3-c3ccc(C)cc3)nn(-c3ccccc3)c2C)cc1	/	/	/	.	/	/
O=C(c1cc(-c2ccccc2)on1)N1CCC2(CC1)OCCO2	.	5.25	.	/	.	.
CC(C)N(C(=O)CCl)c1ccccc1	/	/	/	91.0	/	/
O=C(O)c1ccc(-[n+]2c(-c3ccccc3)cc(-c3ccccc3)cc2-c2ccccc2)cc1	/	/	/	.	/	/
CCCCn1c(O)c(C(C)=NCC2CCCO2)c(=O)[nH]c1=O (configuration not stated)	.	.	.	.	.	.
COC(=O)C1=C(c2ccccc2)C[C@@H]2CC[C@H]1N2C	/	/	/	.	/	/
CCc1ccc(-c2nn(Cc3ccccc3)cc2C=O)cc1	.	4.12	.	.	.	.
CN1C[C@@H]2C[C@@H](c3cccn3-c3ccccn3)N3CCC[C@@]23C1=O	.	.	.	.	.	.
Cc1cc(C=C2C(=O)NC(=S)NC2=O)c(C)n1C1CCCC1	.	.	77.2	.	.	.
Cc1cc(C=C2C(=O)N(C)C(=S)N(C)C2=O)c(C)n1C1CCCCC1	.	.	.	.	.	.
O=C(c1ccccc1)C(CN1CCCC1)c1ccccc1 (configuration not stated)	.	.	.	.	.	57.4
CN(C)CC(C(=O)Cc1ccccc1)c1ccccc1 (configuration not stated)	/	/	/	63.5	/	/
CCCCCCCCn1sccc1=O	/	/	/	.	/	/
O=C1NC(=O)C(=Cc2coc3ccc(O)cc3c2=O)C(=O)N1	/	/	/	.	/	.
C[C@H]1CCC/C=C/C2C[C@H](O)CC2[C@H](O)/C=C/C(=O)O1 (some centres not stated)	.	.	.	.	.	.
CN(C)C(Cc1ccccc1)C(=O)c1ccccc1 (configuration not stated)	.	.	.	.	.	.
COc1ccc(C(CC(=O)N2CCC3(CC2)OCCO3)NS(=O)(=O)c2ccc(OC)cc2)cc1 (configuration not stated)	.	.	.	.	.	54.1
CC(=O)OC1CCC2(C)C(CC(=O)C3C2CCC2(C)C(OC(C)=O)CCC32)C1 (configuration not stated)	/	/	/	.	/	/
CCCN1CCc2cccc3c2[C@H]1Cc1ccc(O)c(O)c1-3	/	/	/	46.2	/	/
COc1ccc(-[n+]2c(-c3ccccc3)cc(-c3ccc(C)cc3)cc2-c2ccccc2)cc1	/	/	/	57.0	/	/
CC(=O)OC1CCC2(C)C(CCC3C4CC(N5CC5)C(C(C)=O)C4(C)CC(=O)C32)C1 (configuration not stated)	/	/	/	.	/	/
COC(=O)C1=C(C(=O)OC)SC2(S1)C(C(=O)OC)=C(C(=O)OC)Sc1c2ssc1=O	/	/	/	51.2	/	/
C=CCC1(CN2CCCCCC2=O)C(=O)NC(=O)NC1=O	.	.	.	.	.	.
CC(=O)N(C1=NCCCS1)c1ccccc1Cl	.	.	.	.	.	.
SMILES	FLuc act counter	NF-kB expr up	FLuc inh counter	TRAIL sens C8	APP 5'UTR act	PPC-1+TRAIL kill
Clc1ccc(C(c2ccc(Cl)cc2)n2cc[n+](CC(OCc3ccc(Cl)cc3Cl)c3ccc(Cl)cc3Cl)c2)cc1 (configuration not stated)	/	/	/	94.5	/	/
C=CCOC(=O)C1=C(C)OC(N)=C(C#N)C12C(=O)N(CN1CCOCC1)c1ccccc12 (configuration not stated)	.	.	.	.	.	.
CC1CCC/C=C/C2CC(O)CC2C(O)/C=C/C(=O)O1 (configuration not stated)	.	.	.	.	.	57.1
CN(C)C(=O)O/N=C(\N)COc1ccc(C(C)(C)C)cc1	/	/	/	90.3	/	.
COC1CC2C=C(C)C=CC=CC(=O)NC(c3ccccc3)CC=CCCC(O)CC(=O)C2=C1O (configuration not stated)	/	/	/	96.7	/	/
Oc1c(Br)c(Br)c(Br)c(Br)c1Br	/	/	/	.	/	/
C=CCn1c(O)c(C(CC)=NCc2cc(OC)cc(OC)c2)c(=O)[nH]c1=O	.	.	.	49.6	.	.

Screening results: PubChem BioAssay, several laboratories
